Results published in PMC5110371 (Nature chemical biology, 2016).

Columns and labels:
[1] = test system: D423 ENO1-deleted glioma cells; experiment: 13C-1 glucose isotope tracing; format: cell-based, human; conditions: 10 μM; for conversion of 13C-1 glucose to 13C-3 glycerate: 72 hours
How it was run: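 Glucose-free DMEM supplemented with 10 mM 13C-1 glucose; test compound at 10 μM. Media extracted with 80% methanol at −80 °C, centrifuged, lyophilised, redissolved in D2O and analysed by proton-decoupled 13C NMR. Glycerate was read as the peak at 64 ppm, also expressed as a ratio to 13C-3 lactate. Isogenic ENO1-rescued D423 cells served as comparison.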

[2] = test system: D423 ENO1-deleted glioma cells; experiment: Cell density; format: cell-based, human; conditions: 72 hours
How it was run: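 Cells were seeded at 1 × 10^4 cells/well in 96-well plates and treated the next day. They were then held either under hypoxia (0.1% O2, 5% CO2) or normoxia for 72 h. Cells were fixed in 10% formalin and stained with crystal violet. Dye was extracted with 10% acetic acid and absorbance read at 595 nm.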

[3] = target: T1, ENO2 (Homo sapiens, UniProt P09104); experiment: Thermal shift assay, purified recombinant human ENO2; format: binding; conditions: concentration not stated in the sentence (Supplementary Fig. 6: 1 µM or 25 µM)
T1 sequence (P09104 whole entry): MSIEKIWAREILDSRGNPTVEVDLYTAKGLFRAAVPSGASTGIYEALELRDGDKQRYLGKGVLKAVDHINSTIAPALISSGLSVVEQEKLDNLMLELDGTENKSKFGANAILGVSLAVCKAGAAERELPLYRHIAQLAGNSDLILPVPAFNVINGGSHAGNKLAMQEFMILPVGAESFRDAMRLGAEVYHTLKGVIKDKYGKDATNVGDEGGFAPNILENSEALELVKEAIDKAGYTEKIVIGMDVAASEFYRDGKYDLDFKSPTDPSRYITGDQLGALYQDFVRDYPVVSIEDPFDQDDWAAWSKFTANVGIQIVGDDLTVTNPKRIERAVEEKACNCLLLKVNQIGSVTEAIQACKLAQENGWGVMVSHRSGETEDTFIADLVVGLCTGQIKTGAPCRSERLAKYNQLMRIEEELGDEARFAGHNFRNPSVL
How it was run: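 Diluted and treated with test compound or vehicle in enolase assay buffer (10 mM KCl, 5 mM MgSO4, 100 mM triethanolamine, pH 7.4). Heated 50–90 °C for 3 min, spun 20,000 g for 10 min, supernatant ENO2 immunoblotted.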

[4] = test system: Gli56 ENO1-deleted glioma cells; experiment: Proliferation; format: cell-based, human; conditions: Supplementary Fig. 9
How it was run: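 Growth was followed by IncuCyte live-cell confluence imaging every 4 h. Initial seeding was 1.5 × 10^3 cells/well in 96-well plates, with duplicate replicates. Cells were cultured in DMEM with 10% FBS. ENO1-intact cell lines were used as comparators.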

[5] = target: Triosephosphate isomerase (Homo sapiens, UniProt P60174); experiment: Thermal shift assay, internal control Triosephosphate isomerase; format: binding; conditions: cell lysates
Sequence of Triosephosphate isomerase (P60174 whole entry): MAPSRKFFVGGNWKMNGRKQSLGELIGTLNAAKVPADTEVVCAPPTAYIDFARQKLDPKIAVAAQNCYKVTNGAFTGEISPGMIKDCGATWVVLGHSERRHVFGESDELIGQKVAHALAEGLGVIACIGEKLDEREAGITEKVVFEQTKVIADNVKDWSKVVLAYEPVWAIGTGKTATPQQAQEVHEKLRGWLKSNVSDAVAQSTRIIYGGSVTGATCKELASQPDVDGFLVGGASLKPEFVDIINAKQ
How it was run: (§1)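 Lysates of D423 glioma cells overexpressing ENO1 or ENO2 were made in 20 mM Tris-HCl, 1 mM EDTA, 1 mM β-mercaptoethanol, pH 7.4, homogenised, sonicated and cleared at 20,000 g for 10 min. They were diluted 1:100 in enolase assay buffer (10 mM KCl, 5 mM MgSO4, 100 mM triethanolamine, pH 7.4), given test compound or vehicle, and heated 3 min at 50–90 °C. After 20,000 g spin, supernatant was immunoblotted (anti-vinculin, anti-TPI, both 1:3000).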

[6] = target: Enolase 2 (Homo sapiens, UniProt P09104); experiment: Cellular thermal shift assay in intact D423 ENO2 glioma cells; format: cell-based; conditions: 100 μM, without inhibitor ~65 °C
Sequence of Enolase 2 (P09104 whole entry): as the sequence (P09104 whole entry) above
How it was run: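 D423 glioma cells overexpressing ENO2, grown in DMEM with 10% FBS, treated one day with 100 μM test compound or vehicle. Trypsinized, PBS-washed, resuspended in PBS at 0.5 × 10^6 cells/mL, heated on a 50–90 °C gradient. Lysed with twice the volume of 20 mM Tris-HCl, 1 mM EDTA, 1 mM β-mercaptoethanol pH 7.4, plus one dry-ice freeze-thaw. Soluble ENO2 followed by immunoblotting.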

[7] = target: T1, ENO2; experiment: Ligand-induced thermal shift assay, lysates of D423 overexpressing ENO2; format: binding; conditions: 1 μM inhibitor, cell lysates
How it was run: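 Lysate in 20 mM Tris-HCl, 1 mM EDTA, 1 mM β-mercaptoethanol (pH 7.4), homogenised, sonicated and cleared at 20,000 g for 10 min. Diluted 1:100 in enolase buffer (10 mM KCl, 5 mM MgSO4, 100 mM triethanolamine, pH 7.4). Treated with 1 μM test compound or vehicle, heated at 50–90 °C for 3 min, recentrifuged. ENO2 in supernatant immunoblotted; band intensity plotted versus temperature.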

[8] = target: T2, Vinculin (Homo sapiens, UniProt P18206); experiment: Thermal shift assay, internal control Vinculin; format: binding; conditions: cell lysates
T2 sequence (P18206 1-1066 isoform P18206-2): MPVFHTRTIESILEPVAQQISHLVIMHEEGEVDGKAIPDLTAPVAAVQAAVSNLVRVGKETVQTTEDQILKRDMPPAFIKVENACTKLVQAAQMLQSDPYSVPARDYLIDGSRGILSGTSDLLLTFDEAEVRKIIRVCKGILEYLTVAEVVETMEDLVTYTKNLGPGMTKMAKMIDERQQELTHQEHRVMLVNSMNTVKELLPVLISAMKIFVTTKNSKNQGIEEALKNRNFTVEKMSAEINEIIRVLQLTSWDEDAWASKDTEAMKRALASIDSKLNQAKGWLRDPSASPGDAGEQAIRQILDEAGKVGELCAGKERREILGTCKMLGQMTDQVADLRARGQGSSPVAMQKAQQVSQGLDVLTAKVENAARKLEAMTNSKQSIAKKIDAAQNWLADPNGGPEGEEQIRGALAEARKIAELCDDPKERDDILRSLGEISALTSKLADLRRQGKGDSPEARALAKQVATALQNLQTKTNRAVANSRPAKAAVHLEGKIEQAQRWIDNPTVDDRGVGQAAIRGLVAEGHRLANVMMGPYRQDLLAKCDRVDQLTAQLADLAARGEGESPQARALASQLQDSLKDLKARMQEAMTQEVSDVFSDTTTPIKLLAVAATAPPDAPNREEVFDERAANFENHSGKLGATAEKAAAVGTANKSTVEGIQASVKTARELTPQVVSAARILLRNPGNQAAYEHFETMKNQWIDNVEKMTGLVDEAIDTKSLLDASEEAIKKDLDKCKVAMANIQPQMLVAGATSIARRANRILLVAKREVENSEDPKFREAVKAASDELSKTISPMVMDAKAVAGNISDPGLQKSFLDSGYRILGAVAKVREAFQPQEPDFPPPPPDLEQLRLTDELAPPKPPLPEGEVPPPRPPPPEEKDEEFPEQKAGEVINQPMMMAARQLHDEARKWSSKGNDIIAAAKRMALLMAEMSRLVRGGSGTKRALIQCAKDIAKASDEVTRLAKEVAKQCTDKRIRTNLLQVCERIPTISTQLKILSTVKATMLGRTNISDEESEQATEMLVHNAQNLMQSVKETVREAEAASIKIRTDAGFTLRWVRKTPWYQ
How it was run: as §1

[9] = test system: ENO1-intact glioma cells; experiment: Toxicity to ENO1-intact cells; format: cell-based, human; conditions: 10 μM, four days
[10] = Configurational stability in aqueous solution; format: physicochemical
[11] = test system: Staphylococcus; conditions: cited from earlier work
[12] = test system: Salmonella; conditions: cited from earlier work
[13] = test system: E. coli; conditions: cited from earlier work
[14] = test system: D423 ENO1-rescued glioma cells; experiment: Proliferation; format: cell-based, human
How it was run: (§2)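 Cells were seeded at 2 × 10^3 cells/well in 96-well plates and treated for 2 weeks across a concentration range. Medium was then refreshed, and Hoechst 33342 (total cells) plus YO-PRO-1 (apoptotic cells) were added at 1:1000 final dilution for 2 h at 37 °C. Wells were imaged and quantified by high-content imaging. Conditions were run in duplicate and expressed relative to vehicle.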

[15] = test system: D423 ENO1-deleted glioma cells; experiment: Proliferation; format: cell-based, human
How it was run: as §2

[16] = test system: fungi; conditions: cited from earlier work
[17] = test system: D423 ENO1-deleted glioma cells; experiment: Mass spectrometric determination of 3-PGA and PEP; format: cell-based, human; conditions: 10 μM and 25 μM, 72 hours
How it was run: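 D423 ENO1-deleted glioma cells and isogenic ENO1-rescued controls were grown in DMEM with 10% FBS. They were treated with vehicle, 10 μM or 25 μM test compound for 72 h. Polar metabolites were extracted with 80% methanol at −80°C and quantified by mass spectrometry to give the 3-PGA/PEP ratio. Each bar is an independently treated culture; comparisons used unpaired two-tailed t-tests with Bonferroni correction.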

[18] = test system: D423 ENO1-deleted glioma cells; experiment: Time course of ATP; format: cell-based, human
[19] = target: Enolase (Homo sapiens, UniProt P09104); experiment: Enolase enzymatic activity in vitro; format: biochemical
Sequence of Enolase (Homo sapiens, UniProt P09104) (P09104 whole entry): as the sequence (P09104 whole entry) above

[20] = test system: Enolase; experiment: Enolase enzymatic activity in vitro; format: biochemical
[21] = 2 weeks, YO-PRO-1 positive cells

O=C(CP(=O)(O)O)NO [PhAH, Phosphonoacetohydroxamate, reference compound]
conversion of 13C-1 glucose to 13C-3 glycerate [1]: to a lesser extent | concentration at which potentiation of toxicity by hypoxia is evident ([2]; hypoxia vs normoxia): 200 µM | stabilization of recombinant human ENO2 (shift of thermal denaturation curve) [3]: ~ 6 °C | toxicity against Gli56 versus ENO1-intact cell lines [4]: selective toxicity | effect on thermal stability of Triosephosphate isomerase [5]: Neither PhAH nor SF2312 affected the thermal stability | shift of the thermal melting curve of ENO2 in intact glioma cells [6]: ~ 6 °C | shift in the thermal denaturation of ENO2 [7]: ~ 6 °C | effect on thermal stability of Vinculin [8]: Neither PhAH nor SF2312 affected the thermal stability

O=C1C(P(=O)(O)O)CC(O)N1O (stereo not drawn) [SF2312, (1,5-dihydroxy-2-oxopyrrolidin-3-yl)phosphonic acid]
conversion of 13C-1 glucose to 13C-3 glycerate [1]: dramatically increases | glucose consumption and lactate production in media ([1]; four days, 13C-1 glucose, D423 and Gli56 ENO1 deleted cells): profound inhibition of glucose consumption | toxicity [9]: non-toxic | stability of stereocenters [10]: both stereocenters underwent spontaneous epimerization | antibiotic activity [11]: strong activity | antibiotic activity [12]: strong activity | concentrations at which cells were essentially eradicated ([2]; hypoxia (0.1% O2)): > 6.25 µM | eradication of cells ([2]; normoxia, 100 μM inhibitor): no eradication was observed | stabilization of recombinant human ENO2 (shift of thermal denaturation curve) [3]: ~ 12 °C | toxicity against Gli56 versus ENO1-intact cell lines [4]: selective toxicity | antibiotic activity [13]: weak activity | concentration inhibiting proliferation ([14]; 2 weeks treatment course, ectopically re-expressing ENO1): above 200 μM | concentration at which induction of cell death is seen [14, 21]: 400 µM | effect on thermal stability of Triosephosphate isomerase [5]: Neither PhAH nor SF2312 affected the thermal stability | concentration inhibiting proliferation ([15]; 2 weeks treatment course): low μM range | concentration at which induction of cell death starts [15, 21]: 12.5 µM | shift of the thermal melting curve of ENO2 in intact glioma cells [6]: ~ 15 °C | shift in the thermal denaturation of ENO2 [7]: ~ 9.5 °C | melting temperature (Tm) of ENO2 ([7]; without inhibitor ~63 °C): ~ 72.5 °C | effect on thermal stability of Vinculin [8]: Neither PhAH nor SF2312 affected the thermal stability | antibiotic activity [16]: no activity | ratio of 3-PGA/PEP [17]: dramatic increase | time after initiation of treatment at which declines in ATP occurred [18]: 8 h | kinetics with respect to substrate 2-PGA ([19]; ENO2, at IC50): non-competitive kinetics | kinetics with respect to substrate 2-PGA ([19]; ENO2, at higher concentrations of inhibitor): competitive kinetics | type of inhibitor (on/off rate) ([20]; order of addition of inhibitor and substrate): slow-on/slow-off inhibitor

O=C1C(P(=O)(O)O)CCN1O (stereo not drawn) [deoxy-SF2312, 1-hydroxy-2-oxopyrrolidin-3-ylphosphonic acid]
kinetics with respect to substrate 2-PGA ([19]; ENO2 (Fig. 1d)): clear competitive kinetics | IC50 ([20]; read-out: IC50 as an enolase inhibitor): ~2 µM
